Reference: ChEMBL document CHEMBL1135995, “Structure-activity relationships of methoctramine-related polyamines as muscular nicotinic receptor noncompetitive antagonists. 3. Effect of inserting the tetraamine backbone into a macrocyclic structure” (J Med Chem, 2002)

Key:
[1] = tested on: Muscarinic acetylcholine receptor M2 (Cavia porcellus); assay: Antagonist activity against Muscarinic acetylcholine receptor M2 of isolated Guinea Pig Left artium
[2] = target: Acetylcholine receptor (Torpedo californica) (UniProt P02710+P02712+P02718+P02714); assay: Antagonist activity against Nicotinic acetylcholine receptor (nAChR) of isolated Torpedo; format: functional
How it was run: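 Ethidium fluorescence displacement used nAChR-rich membranes from frozen Torpedo californica electric organ (1 µM receptor) with ethidium 7 µM and carbachol 1 mM in 50 mM NaPi, pH 7.4. Competing ligand was added stepwise, with excitation at 480 nm and emission read at 540-740 nm. Kapp was derived by a logarithmic formula (Herz et al.).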

[3] = target: Muscarinic acetylcholine receptor M3 (Cavia porcellus) (UniProt Q8VH26); assay: Antagonist activity against Muscarinic acetylcholine receptor M3 of isolated Guinea Pig Longitudinal ileum; format: functional, tissue-based
How it was run: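 Guinea pig terminal ileum longitudinal muscle (2 cm segments) in PSS, with tension recorded isotonically. After ≥30 min equilibration, APE curves (0.01-0.5 µM) were run at 30 min intervals, the second serving as control. A new curve followed 60 min antagonist incubation, with the antagonist at a single 5 µM concentration in triplicate. EC50 was estimated graphically, with untreated parallel tissues as controls.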

[4] = Antagonist activity against Nicotinic acetylcholine receptor (nAChR) of isolated Frog rectus Abdominis Muscle; format: functional, tissue-based; conditions: Amphibia
[5] = target: Acetylcholinesterase (Homo sapiens, UniProt P22303); assay: Inhibitory activity on Acetylcholinesterase (AChE) from human erythrocytes
[6] = target: T1, Acetylcholine receptor subunit delta (Torpedo californica) (UniProt P02718); conditions: fish
T1 sequence (whole entry): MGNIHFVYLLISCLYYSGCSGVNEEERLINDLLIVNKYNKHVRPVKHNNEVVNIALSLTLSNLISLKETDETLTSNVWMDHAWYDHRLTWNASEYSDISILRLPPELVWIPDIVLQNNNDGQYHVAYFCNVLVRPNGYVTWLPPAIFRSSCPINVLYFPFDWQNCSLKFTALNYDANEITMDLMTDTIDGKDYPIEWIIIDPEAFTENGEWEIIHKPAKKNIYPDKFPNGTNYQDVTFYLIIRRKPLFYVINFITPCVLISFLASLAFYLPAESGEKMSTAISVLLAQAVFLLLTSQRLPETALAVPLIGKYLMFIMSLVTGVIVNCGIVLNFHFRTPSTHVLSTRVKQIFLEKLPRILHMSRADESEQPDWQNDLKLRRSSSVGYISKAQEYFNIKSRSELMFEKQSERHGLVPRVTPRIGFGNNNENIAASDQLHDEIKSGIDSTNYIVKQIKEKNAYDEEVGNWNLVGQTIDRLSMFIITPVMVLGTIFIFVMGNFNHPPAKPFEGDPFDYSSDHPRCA

Muscarinic acetylcholine receptor M3 (Cavia porcellus), sequence (Q8VH26 1-587): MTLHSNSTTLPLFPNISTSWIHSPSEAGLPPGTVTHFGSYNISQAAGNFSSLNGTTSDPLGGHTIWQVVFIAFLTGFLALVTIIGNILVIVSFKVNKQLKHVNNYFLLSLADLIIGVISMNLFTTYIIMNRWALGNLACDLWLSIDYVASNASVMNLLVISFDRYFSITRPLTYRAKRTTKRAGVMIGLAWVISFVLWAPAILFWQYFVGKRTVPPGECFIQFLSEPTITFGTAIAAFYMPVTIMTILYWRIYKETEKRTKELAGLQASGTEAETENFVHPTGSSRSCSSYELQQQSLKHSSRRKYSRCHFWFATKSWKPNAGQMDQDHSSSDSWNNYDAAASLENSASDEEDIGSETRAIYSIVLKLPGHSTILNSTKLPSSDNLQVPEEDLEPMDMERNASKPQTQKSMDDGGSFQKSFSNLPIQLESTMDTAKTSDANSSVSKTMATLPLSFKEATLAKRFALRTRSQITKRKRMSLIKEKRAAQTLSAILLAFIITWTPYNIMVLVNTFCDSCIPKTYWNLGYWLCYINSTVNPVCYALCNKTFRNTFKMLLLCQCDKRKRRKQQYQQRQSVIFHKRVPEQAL
Acetylcholinesterase, sequence (P22303 whole entry): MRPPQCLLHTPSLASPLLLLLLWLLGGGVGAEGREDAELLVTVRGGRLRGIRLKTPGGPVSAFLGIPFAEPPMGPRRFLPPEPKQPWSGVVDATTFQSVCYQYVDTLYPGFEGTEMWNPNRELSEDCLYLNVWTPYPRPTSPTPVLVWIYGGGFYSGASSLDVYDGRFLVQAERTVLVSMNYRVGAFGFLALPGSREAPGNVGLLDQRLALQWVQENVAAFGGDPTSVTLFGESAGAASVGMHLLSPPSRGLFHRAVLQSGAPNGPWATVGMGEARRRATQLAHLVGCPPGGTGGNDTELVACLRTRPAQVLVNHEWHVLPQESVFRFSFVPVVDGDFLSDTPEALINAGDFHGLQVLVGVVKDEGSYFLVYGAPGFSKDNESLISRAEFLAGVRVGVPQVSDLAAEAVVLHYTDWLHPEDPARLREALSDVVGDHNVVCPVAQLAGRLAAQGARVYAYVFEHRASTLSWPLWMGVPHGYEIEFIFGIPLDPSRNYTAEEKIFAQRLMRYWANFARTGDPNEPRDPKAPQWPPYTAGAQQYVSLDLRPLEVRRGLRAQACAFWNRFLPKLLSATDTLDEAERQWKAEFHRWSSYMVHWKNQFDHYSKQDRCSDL

Compound | pKapp [2] | pKB [3] | IC50 [4] | pKapp [6] | pKB [1] | IC50 [5]
COc1ccccc1CN(C)CCCCCC(=O)N(C)CCCCCCCCN(C)C(=O)CCCCCN(C)Cc1ccccc1OC | 4.99 | 5.55 |  |  | 6.39 | 
COc1ccccc1CN1CCCCCCCCN(Cc2ccccc2OC)C(=O)CCCCCNCc2ccc(cc2)CNCCCCCC1=O | 6.47 | < 5 | 170 nM |  | < 5 | 1410 nM
COc1ccccc1CN1CCCCCCN(C)CCCCCCCCN(C)CCCCCCN(Cc2ccccc2OC)Cc2ccc(cc2)-c2ccc(cc2)C1 | 6.35 |  | 447 nM |  |  | 
COc1ccccc1CN1CCCCCC(=O)N(C)CCCCCCCCN(C)C(=O)CCCCCN(Cc2ccccc2OC)Cc2ccc(cc2)-c2ccc(cc2)C1 | 5.1 |  | 525 nM |  |  | 53700 nM
COc1ccccc1CN1CCCCCCN(C)CCCCCCCCN(C)CCCCCCN(Cc2ccccc2OC)Cc2ccc(cc2)Cc2ccc(cc2)C1 | 6.21 | < 5 | 229 nM |  | < 5 | 
CN1CCCCCCCCN(C)CCCCCCNCc2ccc(cc2)-c2ccc(cc2)CNCCCCCC1 | < 4 |  | 4270 nM |  |  | 
COc1ccccc1CN1CCCCCCCCN(Cc2ccccc2OC)C(=O)CCCCCNCc2ccc(cc2)-c2ccc(cc2)CNCCCCCC1=O | 6.64 | < 5 | 589 nM |  | < 5 | 3390 nM
COc1ccccc1CN(CCCCCCCCN(Cc1ccccc1OC)C(=O)CCCCCN)C(=O)CCCCCN | 6.46 |  | 158 nM |  |  | 33100 nM

Now from value to molecule, other results behind:

pKapp [2] | pKB [3] | IC50 [4] | pKapp [6] | Compound | pKB [1] | IC50 [5]
6.35 | < 5 | 501 nM |  | COc1ccccc1CNCCCCCCNCc1ccc(-c2ccc(-c3ccc(CNCCCCCCNCc4ccccc4OC)cc3)cc2)cc1 | < 5 | 
6.43 |  | 3470 nM |  | COc1ccccc1CN1CCCCCCN(C)CCCCCCCCN(C)CCCCCCN(Cc2ccccc2OC)Cc2ccc(cc2)C1 |  | 
5.66 | 5.98 |  |  | COc1ccccc1CNCCCCCCNCCCCCCCCCCCCNCCCCCCNCc1ccccc1OC | 7.35 | 
6.21 | 6.14 | 1170 nM |  | COc1ccccc1CNCCCCCCNCCCCCCCCNCCCCCCNCc1ccccc1OC [METHOCTRAMINE] |  | 
 |  | 324 nM | 6.01 | COc1ccccc1CN1CCCCCCCCN(Cc2ccccc2OC)CCCCCCNCc2ccc(cc2)CNCCCCCC1 |  | 
 |  | 331 nM | 6.4 | COc1ccccc1CN(CCCCCCN)CCCCCCCCN(CCCCCCN)Cc1ccccc1OC |  | 
6.26 | < 5 | 191 nM |  | COc1ccccc1CN1CCCCCCCCN(Cc2ccccc2OC)CCCCCCNCc2ccc(cc2)Cc2ccc(cc2)CNCCCCCC1 |  | 
 |  | 1200 nM | 5.48 | COc1ccccc1CN1CCCCCCCCN(Cc2ccccc2OC)CCCCCCNCc2ccc(cc2)-c2ccc(cc2)CNCCCCCC1 |  | 
